# Assay outcomes from PubChem.
# This is a sample that favours compounds with a hit; in the whole collection about 3.1% have one here.
# Ecoli rRNA inh: inhibitors of bacterial rRNA selective over humanized ribosomes; E. coli WT GFP vs humanized-ribosome RFP mutants, fluorescence, 24 h; hits give low values; DMSO median 0, no signal -100; GFP signal change (wild-type ribosome), % (test concentration not listed); actives 1.6% (n = 350,000);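 active means significant combined selectivity score with lowered wild-type GFP, culture density cut under 30%, mutant RFP and density less affected; inactive means any of these conditions unmet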
# Cneo AK release: causes C. neoformans cell lysis; adenylate kinase release luminescence, 4 h; normalised: neutral wells 0, clomiphene wells 100; lysis activity, % at 15 µM; actives 0.2% (n = 360,000);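 active means mean lysis activity across replicates of at least 80%, whatever share of replicates individually reach that level; inactive means mean lysis activity below 80%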
#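 Assay system: Cryptococcus neoformans yeast cells / Dosing: single-point compound dose / Timing: 4 h at 37 °C static, read 1 h later / Measured by: luminescence of released adenylate kinase using an AK detection reagent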
# miR-122 sensor: inhibitors of miR-122 in Huh7 cells; Huh7 miR-122 Renilla luciferase sensor, 48 h; neutral wells = 0, positive control = 100; activation (reporter increase), % at 12.5 µM; actives 0.3% (n = 340,000); AID 602342;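 active means mean replicate activation score at least 90 and every replicate individually at or above 90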;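 further: higher luciferase means less miR-122 activity so hits act as miR-122 inhibitors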
# DENV2 CPE: protects cells from dengue virus 2 cytopathic effect; DENV2-infected cells, cytopathic effect rescue, plate reader; CPE inhibition, % at 9.99 µM; actives 1.7% (n = 350,000); in the data active means CPE inhibition above about 20%, passing the limit was not always enough; tested in BHK-21 cells;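 further: 0% = median of neutral control wells and 100% = median of positive control wells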
# E-selectin induc: induces E-selectin expression in human endothelial cells; P16581; HUVEC E-selectin immunofluorescence imaging; normalized: neutral wells 0, TNF-alpha wells 100; activation, % at 7.58 µM; actives 0.37% (n = 260,000); AID 686992;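 active means mean E-selectin-positive cell signal at least 10% of the positive control, reached in at least 60% of replicates, without over 20% cell loss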
# Target sequence (P16581 whole entry, looked up): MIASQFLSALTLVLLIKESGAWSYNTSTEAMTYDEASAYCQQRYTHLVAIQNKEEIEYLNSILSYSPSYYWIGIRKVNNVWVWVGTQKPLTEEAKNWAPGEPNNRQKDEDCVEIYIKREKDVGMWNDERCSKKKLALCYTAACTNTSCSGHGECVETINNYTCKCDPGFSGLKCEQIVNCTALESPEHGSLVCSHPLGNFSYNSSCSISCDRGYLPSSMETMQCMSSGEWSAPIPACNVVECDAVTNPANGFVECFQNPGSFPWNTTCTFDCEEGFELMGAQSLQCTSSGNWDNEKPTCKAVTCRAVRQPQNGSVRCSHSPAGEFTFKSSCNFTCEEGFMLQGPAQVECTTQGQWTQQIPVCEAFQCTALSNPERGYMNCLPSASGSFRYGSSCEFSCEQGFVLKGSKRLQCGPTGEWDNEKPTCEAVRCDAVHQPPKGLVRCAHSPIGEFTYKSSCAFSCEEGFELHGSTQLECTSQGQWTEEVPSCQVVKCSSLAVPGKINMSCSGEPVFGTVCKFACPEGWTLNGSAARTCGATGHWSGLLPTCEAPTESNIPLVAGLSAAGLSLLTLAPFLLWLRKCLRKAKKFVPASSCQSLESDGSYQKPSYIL
#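 assay system = HUVEC, human umbilical vein endothelial cells | input = 3,000 HUVEC seeded per well | medium = EGM-2 growth medium on 0.1% gelatin-coated wells | dosing = one compound dose added by pin transfer | signal = immunofluorescence imaging | read-out basis = % PE-positive cells | control set = TNF-alpha, DMSO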
# Numbers without * were called inactive; . = no result shown; ! = not active in a repeat; [ ] = another dose, or the depositor's remark.
SMILES,Ecoli rRNA inh,Cneo AK release,miR-122 sensor,DENV2 CPE,E-selectin induc
COc1ccc(OC)c(S(=O)(=O)Nc2cc3c4c(c2)CCC(=O)N4CCC3)c1,-6,1,138*,10,0
Cc1ccsc1CN(C)C(=O)CN1C(=O)NC2(CCCc3ccccc32)C1=O (stereo not drawn),.,0,-1,-2,2
C[C@@H]1CN([C@H](C)CO)C(=O)c2cc(NS(=O)(=O)c3cccs3)ccc2O[C@H]1CN(C)Cc1ccc(C(F)(F)F)cc1,-4,-6,1[16.7 µM],0,-12
CCCNC(=O)C[C@H]1CC[C@@H]2[C@H](COc3ccc(NC(=O)C4CCCC4)cc3C(=O)N2C)O1,2,-2,9[16.7 µM],-3,0
O=C(Cc1ccncc1)N[C@H]1CC[C@@H](CCn2cc(-c3ccccc3F)nn2)O[C@H]1CO,0,1,-9[16.7 µM],-1,0
C[C@@H]1CN([C@@H](C)CO)C(=O)c2cccc(NC(=O)c3ccncc3)c2O[C@@H]1CN(C)Cc1ccc(Oc2ccccc2)cc1,.,-3,-2[16.7 µM],0,0
COc1ccc2c3c([nH]c2c1)[C@@H](CO)N(Cc1nccs1)CC31CN(C(=O)C2CCCCC2)C1,-1,.,.,.,.
O=C(COC(=O)c1ccc(Br)o1)Nc1ccc2[nH]c(=O)[nH]c2c1,6,1,0,4,27*
Cc1cc(C)c2nc(NNC(=O)c3cc(=O)c4ccccc4o3)sc2c1,-27*,1,-5,-7,1
Cc1ccc(C(=O)Nc2ccc(N3CCCC3)cc2)c(C)c1,-36*,.,-2,2,3
COc1ccc(C(=O)NC(=S)NNC(=O)c2ccccc2C)cc1,-41*,2,7,1,.
CCOC(=O)c1oc2ccc(S(=O)(=O)n3nc(-c4ccc(C)cc4)cc3N)cc2c1C,8,1,-2,90*,1
C[C@@H]1CN([C@@H](C)CO)C(=O)Cc2cc(NS(=O)(=O)c3cn(C)cn3)ccc2O[C@@H]1CN(C)C,4,1,-1[16.7 µM],-6,0
CO[C@@H]1CN(C)C(=O)c2ccc(NS(=O)(=O)c3ccccc3)cc2OC[C@@H](C)N(C)C[C@@H]1C,0,-4,-2[16.7 µM],-1,0
CCc1ccc([C@@H]2CC=C(C(=O)O)[C@H](c3ccc(C)cc3)N2S(=O)(=O)c2ccc(C)cc2)cc1,-24*,-1,-1,18,-1
COC(=O)c1cc2ccsc2n1Cc1ccccc1F,-13,1,1,113*,.
O=C1CCCC/C=C\C[C@H](CC(=O)N(CCO)Cc2ccccc2)C(=O)N[C@@H](Cc2ccccc2)CO1,0,8,.,17,.
NS(=O)(=O)c1ccc(CCNC(=O)c2cc([N+](=O)[O-])ccc2N2CCCCC2)cc1,-17*,0,.,-5,.
CC(=O)Nc1ccc(S(=O)(=O)N2CCN(CC3CC4C=CC3C4)CC2)cc1 (stereo not drawn),-22*,.,.,5,1
CCOC(=O)C1(CC2CCCCO2)CCN(Cc2nc(C(C)C)cs2)CC1 (stereo not drawn),-29*,.,.,0,0
CC(C)NC(=O)N(C)C[C@@H]1Oc2ccc(NS(=O)(=O)c3cccs3)cc2CC(=O)N([C@H](C)CO)C[C@H]1C,0,5,2[16.7 µM],-3,-5
COc1cc(CN(C)C(=O)C(=O)c2c[nH]c3ccccc23)ccc1O,-4,0,146*,-5,0
CN1c2ccc(-c3ccccc3F)cc2[C@@H]2[C@@H](CCN2C(=O)Nc2cc(F)ccc2F)[C@@H]1CO,-11,-9,2[16.7 µM],42*,0
COc1ccc(S(=O)(=O)Nc2cccc3c2O[C@@H](CN(C)C(=O)Nc2c(C)noc2C)[C@H](C)CN([C@@H](C)CO)C3=O)cc1,0,-1,-5[16.7 µM],11,-10
C[C@@H]1CCCCO[C@H](CN(C)C(=O)C2CCCCC2)[C@H](C)CN([C@@H](C)CO)C(=O)c2cc(NC(=O)CCC(F)(F)F)ccc2O1,-4,-1,-5[16.7 µM],0,0
SMILES,Ecoli rRNA inh,Cneo AK release,miR-122 sensor,DENV2 CPE,E-selectin induc
O=C(COC(=O)CSc1cccc2cccc(Cl)c12)Nc1ncc(C(F)(F)F)cc1Cl,-6,.,.,-21,.
C[C@H](CO)N1C[C@H](C)[C@H](CN(C)C(=O)Nc2ccc(F)cc2)Oc2ccc(NC(=O)C3CCCCC3)cc2CC1=O,2,-11,-4[16.7 µM],3,-3
Cc1nc2ccccc2c2oc(C(=O)NCCCN3CCCC3=O)cc12,-6,1,-6,3,0
COc1ccc2c3c(n(C)c2c1)[C@H](CO)N(S(C)(=O)=O)CC31CCN(C(=O)c2ccccn2)CC1,-2,.,.,77*,0
CCOC(=O)Cn1cc(/C=C(\C#N)C(=O)N2CCOCC2)c2ccccc21,-6,.,.,1,-2
O=C(CN1CCN(C(c2ccccc2)c2ccccc2)CC1)N1CCN(c2ccccc2)CC1,-38*,-1,-4,3,0
C[C@@H]1CN([C@@H](C)CO)C(=O)Cc2cc(NC(=O)CCCCCC(=O)Nc3ccccc3N)ccc2O[C@@H]1CN(C)Cc1ccc(-c2ccccc2)cc1,-2,-3,-14[16.7 µM],13,.
C[C@@H]1CN([C@H](C)CO)C(=O)Cc2cc(NC(=O)Nc3cccc4ccccc34)ccc2O[C@@H]1CN(C)S(=O)(=O)c1ccc(F)cc1,5,-8,2[16.7 µM],-7,3
CCC(=O)N1[C@H](CO)[C@@H](c2ccccc2)C12CN(Cc1cccnc1)C2,3,.,.,-5,0
Cc1ccc(/C=N/n2cnnc2)s1,.,0,-6,.,.
C[C@@H]1CN([C@@H](C)CO)S(=O)(=O)c2ccc(C#CC(C)(C)O)cc2O[C@@H]1CN(C)C(=O)C1CCCCC1,4,0,11[16.7 µM],21*,1
COc1ccc(S(=O)(=O)N2CCOC2CNC(=O)C(=O)NCCc2c[nH]c3ccccc23)cc1C (stereo not drawn),-15*,2,-8,-2,0
Cc1ccc(S(=O)(=O)NC2c3cccc4cccc(c34)C2Sc2nc(C)cc(C)n2)cc1 (stereo not drawn),.,-2,19,.,.
O=C(Cc1ccccc1)N[C@H]1C=C[C@@H](CC(=O)N2CCOCC2)O[C@@H]1CO,3,95*,.,19,0
COc1ccc(S(=O)(=O)N(C)C[C@H]2Oc3c(NC(=O)c4ccncc4)cccc3C(=O)N([C@H](C)CO)C[C@@H]2C)cc1,3,0,-1[16.7 µM],25*!,-4
O=C(Nc1ccc([N+](=O)[O-])cc1)N1CCc2ccccc2C1,8,1,19,23*,.
Cc1cccc(NC(=O)Nc2ccc(S(N)(=O)=O)cc2)c1,-3,-2,-5,-5,.
C=CCNC(=O)[C@@H]1[C@H]2C(=O)O[C@H](c3ccccc3)[C@H](c3ccccc3)N2[C@H](c2ccc(OCCO)cc2)[C@@]12C(=O)Nc1ccc(C#CCNC(N)=O)cc12,.,-4,.,-7,.
CCCC#Cc1ccc([C@@H]2[C@H]3CN(C(=O)c4cccc(F)c4)CC(=O)N3[C@H]2CO)cc1,-7,.,.,.,.
